# Most compounds without a hit are left out; they make up all but 1.1% or so of the library.
# NR2E3 ag-1 = inhibitors of NR2E3-RetCOR corepressor binding, primary screen, NR2E3 agonist project, biochemical, TR-FRET, GST-NR2E3, biotin-RetCOR; Photoreceptor-specific nuclear receptor (Homo sapiens), Q9Y5X4; 1536-well; inhibition of corepressor binding, % at 4.78 µM; 320,000 tested, 0.12% active; AID 2300, 2010;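 active = percent inhibition above the cutoff of mean plus 3 SD of all tested compounds, set per screening campaign, cut at about 20% in these data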;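 also: 0% = DMSO wells and 100% = biotin wells as full block of FRET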
#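 System: GST-tagged NR2E3 plus biotinylated RetCOR corepressor; Amount: 1.35 nM GST-tagged NR2E3 final; Dosing: single nominal compound dose of 4.8 µM; Schedule: 5 h incubation at 4 °C; Technique: TR-FRET with europium anti-GST and streptavidin-D2, 340 nm excitation; Controls: biotin wells as high control, 0.6% DMSO wells as low control.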
# core dimer inh = inhibitors of HCV core protein dimerization, primary screen, biochemical, TR-FRET, high-throughput; TR-FRET GST/Flag-core106 dimerization, 1536-well; inhibition, % at 5 µM; 300,000 tested, 0.33% active;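 active = inhibition above the mean of all tested compounds plus 3 SD, set per screening campaign, cut at about 45% in these data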
#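 System: GST/Flag-tagged HCV core106 proteins. Incubation: compound-protein-antibody incubation 4 h at 22.5 °C. Technique: HTRF with 340 nm excitation, 617/671 nm emission. Medium: KF-containing HEPES buffer, pH 7.45, DTT, CHAPS, BSA. Read-out: inhibition (%) from 671 over 617 nm ratio. Also added: Eu(K)-anti-GST 90 ng/mL plus XL665-anti-Flag 1 µg/mL.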
# DAGLB inh = DAGLB lipase inhibitors, primary screen, biochemical, fluorescence, HTS; HEK293T DAGLB membrane lysate, EnzChek fluorogenic substrate; 340,000 tested, 0.059% active; inhibition, % at 5.17 µM; Diacylglycerol lipase-beta (Homo sapiens), Q8NCG7; in the data active = inhibition above about 34%;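 also: 0% = enzyme with vehicle and 100% = wells lacking enzyme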
# Target sequence (Q8NCG7 whole entry, looked up): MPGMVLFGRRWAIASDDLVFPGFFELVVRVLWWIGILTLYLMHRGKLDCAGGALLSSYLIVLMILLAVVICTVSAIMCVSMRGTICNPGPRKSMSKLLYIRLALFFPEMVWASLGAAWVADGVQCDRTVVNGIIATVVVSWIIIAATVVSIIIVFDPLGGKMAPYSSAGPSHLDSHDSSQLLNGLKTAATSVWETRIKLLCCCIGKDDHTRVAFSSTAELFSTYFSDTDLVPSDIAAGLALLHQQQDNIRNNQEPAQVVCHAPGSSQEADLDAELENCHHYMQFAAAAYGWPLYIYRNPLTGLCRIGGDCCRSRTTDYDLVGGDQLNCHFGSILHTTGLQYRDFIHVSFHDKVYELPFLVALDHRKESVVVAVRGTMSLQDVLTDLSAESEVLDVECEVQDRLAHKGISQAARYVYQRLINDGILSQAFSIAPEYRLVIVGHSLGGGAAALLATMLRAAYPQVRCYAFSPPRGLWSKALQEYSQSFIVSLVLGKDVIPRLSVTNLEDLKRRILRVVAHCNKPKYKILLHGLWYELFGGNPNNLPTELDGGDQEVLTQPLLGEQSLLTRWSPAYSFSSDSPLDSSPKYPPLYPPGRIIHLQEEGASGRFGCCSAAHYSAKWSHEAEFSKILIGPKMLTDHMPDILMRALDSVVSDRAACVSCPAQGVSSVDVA
# NR2E3 ag-2 = NR2E3 agonists in two-hybrid cells, primary screen, cell-based, luminescence, CHO-S, Gal4-NCOR/VP16-NR2E3 | luciferase | 360,000 tested, 0.35% active | inhibition of corepressor binding, % at 3.98 µM | Photoreceptor-specific nuclear receptor (Homo sapiens), Q9Y5X4;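 active = inhibition above the mean of all tested compounds plus 3 SD, cut at about 70% in these data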;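 also: 0% = DMSO with NR2E3 transfected cells and 100% = cells lacking NR2E3 construct; higher means lower luciferase signal from less NR2E3 corepressor binding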
# Vif inh = HIV Vif self-association inhibitors, primary screen, imaging, HEK293T, single point | HEK293T cells, Vif self-association by quenched fluorescence, 24 h | inhibition, % at 7.49 µM | 340,000 tested, 0.35% active | AID 602346, 2012; in the data active = inhibition above about 50%, passing the limit was not always enough
# MT1-MMP act inh = blockers of MT1-MMP proenzyme processing, primary screen, HT1080 RFP-PRO-GFP cells, GFP/RFP fluorescence; GFP/RFP ratio fluorescence, overnight; percent of plate control window, DMSO zero; 360,000 tested, 0.061% active; GFP/RFP ratio change, % at 20 µM; Matrix metalloproteinase-14 (Homo sapiens), P50281;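 active = GFP/RFP ratio change of at least 30% with cell ATP level not reduced by more than half and red fluorescence within 50% of control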
#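 Assay system: HT1080 RFP-PRO-GFP cells. Benchmarks: DMSO vehicle wells and RFP-L50D-GFP reporter cell wells. Times: overnight cell settling, then overnight compound exposure, 37 °C, 5% CO2. Compound: 20 µM single dose, 1% DMSO. Read-out basis: GFP/RFP fluorescence ratio.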
# NR2E3 ag conf = NR2E3 agonist confirmation in cells, cell-based, luminescence, CHO-S two-hybrid | shares compounds with NR2E3 ag-2 | CHO-S mammalian two-hybrid NR2E3-NCOR, luciferase luminescence | inhibition, % at 3.98 µM | 2,300 tested, 51% active;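 active = average inhibition above a cutoff equal to the mean inhibition of all tested compounds plus one SD, cut at about 70% in these data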;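 also: 0% = DMSO in NR2E3 cells and 100% = DMSO in cells lacking NR2E3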
# GAL4-VP16 luc = GAL4-VP16 reporter modulators, confirmation, counter-screen for NR2E3 agonist project, cell-based, luminescence, CHO-S, high throughput | shares compounds with NR2E3 ag-2 | CHO-S GAL4-VP16 luciferase reporter | inhibition, % at 3.98 µM | 2,300 tested, 29% active;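 active = mean inhibition above a cutoff equal to the average over all tested compounds plus one standard deviation, cut at about 70% in these data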;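 also: luciferase from a UAS reporter driven by GAL4-VP16 transactivation; 0% = DMSO with VP16-transfected cells and 100% = DMSO with cells lacking VP16; higher means less reporter light so more repression of VP16 activity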
# Starred values were filed as active, the others as inactive; u = inconclusive; x = not tested or not shown.
SMILES,NR2E3 ag-1,core dimer inh,DAGLB inh,NR2E3 ag-2,Vif inh,MT1-MMP act inh,NR2E3 ag conf,GAL4-VP16 luc
CC(C)(NO)/C(=N/O)c1ccc(Br)cc1,2,-10,-1,48,15,1,13,-9
Nc1ncnc2c1cnn2C1CCCCC1,3,5,-3,2,x,-1,x,x
CC(C)(C)c1ccc(C(=O)O/N=C(\N)c2ccccn2)cc1,6,13,-1,106*,5,-8,89*,76*
Fc1ccc(Nc2nc(NCc3ccccc3)nc3ccsc23)cc1,x,x,x,55,-7,-14,59,41
COc1cccc(NC(=O)C2(C)CCN2C(=O)Cc2ccc(-c3ccccc3)cc2)c1 (stereo unspecified),x,x,x,33,-29,12,x,x
CCc1ccc(-c2csc(NC(=O)C3=NN(c4ccccc4)C(=O)CC3)n2)cc1,3,42,-5,0,-9,-5,x,x
c1ccc(CNc2nc(NCCc3ccncc3)c3sccc3n2)cc1,x,x,x,81*,10,-17,52,55
Cc1ccc(C)c(NC(=S)c2ccccn2)c1,1,-5,-8,54,x,-2,-20,-75
COc1cnc(-c2ccccn2)nc1Sc1c(Cl)cccc1Cl,1,6,-2,91*,-32,1,24,3
O=C(NCc1ccco1)c1ccc(COc2ccccc2[N+](=O)[O-])o1,0,2,1,-6,-8,-4,x,x
CCC1Sc2ccc(S(=O)(=O)Nc3ccc(OC)cc3)cc2NC1=O (stereo unspecified),4,3,-1,60,4,-1,45,52
O=C(Nc1ccc2c(c1)OCCO2)C(c1ccnc2ccccc12)N1CCN(c2ccc(C(F)(F)F)cn2)CC1 (stereo unspecified),x,x,x,58,3,2,29,2
Cc1ccc(-c2nc3c(c(=O)c4ccccc4n3C)c(=O)n2Cc2ccco2)cc1,1,21,0,-4,-4,x,x,x
CC(C)(C)NC(=O)C(c1cccc2ccccc12)n1c(=O)c(-c2cc3ccccc3[nH]2)nc2ccccc21 (stereo unspecified),x,x,x,x,x,-11,x,x
Cc1ccc(-c2csc(N3CCC(NS(=O)(=O)c4ccc5c(c4)OCCO5)CC3)n2)cc1,0,34,-6,89*,-28,7,99*,89*
Cc1ccc(NC(=O)COC(=O)Cc2c[nH]c3ccccc23)cc1C,2,x,-6,21,u,5,x,x
CC(c1ccccc1)c1nnc(N)s1 (stereo unspecified),3,1,0,59,0,1,10,9
O=C(c1cc(S(=O)(=O)N2CCOCC2)ccc1Cl)N1CCC(Cc2ccccc2)CC1,-2,10,-1,57,-5,0,27,7
CSc1ccccc1CNc1nc(NCC2CC2)nc2ccsc12,x,x,x,72*,x,12,60,47
CN(Cc1cccc2cnccc12)C(=O)c1cc(COc2ccc(F)cc2F)on1,x,x,1,72*,x,-6,54,55
CCOC(=O)[C@]12CCC=C1N(CCC1=CCCCC1)C(=O)[C@H](CC(=O)N1CCN(C(=O)c3ccco3)CC1)C2,x,x,x,-7,x,5,x,x
COc1ccc(C(=O)C2CCCN(S(=O)(=O)c3ccc(C(C)=O)cc3)C2)c(C)c1 (stereo unspecified),-2,14,-3,83*,-11,-3,67,63
COc1ccccc1CNc1nc(Nc2ccc(C)cc2C)c2sccc2n1,x,x,x,59,-4,2,65,52
BrC(=C\c1ccccc1)/C=N/n1cnnc1,x,x,-3,52,20,-13,27,28
Cc1cc(C)cc(C(=O)N2CCC3(CC2)NCCc2[nH]cnc23)c1,2,-5,1,-11,-15,0,x,x
SMILES,NR2E3 ag-1,core dimer inh,DAGLB inh,NR2E3 ag-2,Vif inh,MT1-MMP act inh,NR2E3 ag conf,GAL4-VP16 luc
CC(C)CNC(=O)C1(N2C(=O)c3ccccc3C2=O)CCCC1,x,x,-1,51,14,1,-11,2
COc1ccc(O)cc1CN1CCN(c2ncc(Cc3ccccc3)cn2)CC1,x,x,x,x,x,10,x,x
COc1ccc(/C=C/C(=O)OCc2cc(=O)n3c(n2)sc2ccccc23)cc1,-1,17,-4,7,-8,-2,x,x
Cc1ccc(C)c(OCC(=O)N/N=C/c2ccc(N3CCOCC3)cc2)c1,x,x,1,-52,-1,4,x,x
Cc1c(C(=O)NCc2ccc(Cl)c(Cl)c2)sc(=O)n1Cc1ccc(S(=O)(=O)N(C)C)cc1,x,x,x,8,-7,-4,x,x
COc1cccc(COc2ccccc2C2Nc3ccc(Br)cc3C(=O)N2NC(=O)c2ccncc2)c1 (stereo unspecified),3,21,-2,48,-6,-1,65,30
CN(C)CCN(C)C1CN(Cc2ccc([N+](=O)[O-])cc2)S(=O)(=O)C1 (stereo unspecified),x,x,-2,0,-3,-1,x,x
Cc1ccc(C(=O)Sc2cccccc2=O)cc1,-3,11,3,101*,-3,14,-22,-82
COc1ccc(CCNC(=O)c2nnn(-c3ccc4c(c3)OCCO4)c2N)cc1OC,1,1,3,66,-11,-3,51,24
CCOc1cc(C)c(S(=O)(=O)Nc2ccc3cn[nH]c3c2)cc1C,-3,-1,-2,91*,-14,0,86*,70
CC(=O)N1CC(C)Oc2ccc(S(=O)(=O)NC(CC(=O)O)c3cc(C)ccc3C)cc21 (stereo unspecified),-1,0,-1,-11,-6,-2,x,x

# Source: PubChem (several laboratories)
